The record followed here is ChEMBL document CHEMBL1156417, “Transferable resistance to aminoglycosides by methylation of G1405 in 16S rRNA and to hydrophilic fluoroquinolones by QepA-mediated efflux in Escherichia coli” (2007).

Holding throughout (type): functional
Experiment [1] deals with Escherichia coli. The experiment can be described thus: Antibacterial activity against Escherichia coli C600Rif by Etest. A digest of the protocol:
(§1)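 MIC read by Etest on Mueller-Hinton agar after 24 h incubation. Strains were grown in brain heart infusion broth or on agar at 37°C. C600Rif served as the conjugation recipient and TOP10 as the transformation recipient.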

In experiment [2] the test system is Escherichia coli. Description: Antibacterial activity against Escherichia coli TOP10 containing pIP1206 plasmid by Etest. A digest of the protocol:
as §1

Experiment [3] deals with Escherichia coli. Description: Antibacterial activity against Escherichia coli 1540 isolate by […]. In a few lines:
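Disk diffusion on Mueller-Hinton agar following Comité de l'Antibiogramme de la Société Française de Microbiologie standards; clinical isolate from Belgian hospital screening; strains grown in brain heart infusion broth or agar at 37°C.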
(In general: In agar diffusion tests the substance spreads into inoculated agar from a disc or well.)

Experiment [4] deals with Escherichia coli. Description: Antibacterial activity against Escherichia coli TOP10 in presence of 50 ug/ml efflux pump inhibitor phenyl-arginine-beta-naphthylamide by Etest.
The test system of experiment [5] is Escherichia coli. Description: Antibacterial activity against Escherichia coli TOP10 containing pIP1206 plasmid in presence of 50 ug/ml efflux pump inhibitor phenyl-arginine-beta-naphthylamide by Etest.
Experiment [6] relates to Escherichia coli. The experiment can be described thus: Antibacterial activity against Escherichia coli C600Rif containing pIP1206 plasmid in presence of 50 ug/ml efflux pump inhibitor phenyl-arginine-beta-naphthylamide by Etest.
Experiment [7] has as its system Escherichia coli. The experiment can be described thus: Antibacterial activity against Escherichia coli TOP10 by Etest. A digest of the protocol:
as §1

Experiment [8] concerns Escherichia coli. Description: Antibacterial activity against Escherichia coli TOP10 containing pIP1206 plasmid in presence of 40 ug/ml efflux pump inhibitor 1-(1-naphthylmethyl)-piperazine by Etest.
The test system of experiment [9] is Escherichia coli. Description: Antibacterial activity against Escherichia coli TOP10 containing pAT851 plasmid by Etest. In a few lines: as §1
For experiment [10], the system named is Escherichia coli. Description: Antibacterial activity against Escherichia coli C600Rif in presence of 50 ug/ml efflux pump inhibitor phenyl-arginine-beta-naphthylamide by Etest.
The subject of experiment [11] is Escherichia coli. Description: Antibacterial activity against Escherichia coli TOP10 in presence of 40 ug/ml efflux pump inhibitor 1-(1-naphthylmethyl)-piperazine by Etest.
Experiment [12] deals with Escherichia coli. The experiment can be described thus: microbe, parasite or virus in culture.
Experiment [13] concerns Escherichia coli. Description: Antibacterial activity against Escherichia coli TOP10 containing pAT851 in presence of 40 ug/ml efflux pump inhibitor 1-(1-naphthylmethyl)-piperazine by Etest.
Experiment [14] deals with Escherichia coli. The experiment can be described thus: Antibacterial activity against Escherichia coli C600Rif in presence of 40 ug/ml efflux pump inhibitor 1-(1-naphthylmethyl)-piperazine by Etest.
Experiment [15] relates to Escherichia coli. The experiment can be described thus: Antibacterial activity against Escherichia coli C600Rif containing pIP1206 plasmid by Etest. A digest of the protocol:
as §1

The subject of experiment [16] is Escherichia coli. Description: Antibacterial activity against Escherichia coli TOP10 containing pAT851 in presence of 50 ug/ml efflux pump inhibitor phenyl-arginine-beta-naphthylamide by Etest.

Each structure is given as a SMILES string. Converted amounts (≈) assume the structure as drawn. A value given as a limit tells only on which side of the number the result lay.

Take `O=C(O)c1cn(C2CC2)c2cc(N3CCNCC3)c(F)cc2c1=O` [CIPROFLOXACIN]: the MIC with Escherichia coli [1] is 0.023 µg/mL (≈ 0.0694 µM); against Escherichia coli [2] it was 0.023 µg/mL (≈ 0.0694 µM); against Escherichia coli [3], > 32 µg/mL.

In the case of `CCn1cc(C(=O)O)c(=O)c2cc(F)c(N3CCNCC3)cc21` [NORFLOXACIN], the MIC in the experiment on Escherichia coli [4] worked out at 0.016 µg/mL; in the experiment on Escherichia coli [5], 0.016 µg/mL; in the experiment on Escherichia coli [6], 0.047 µg/mL; in the experiment on Escherichia coli [7], 0.032 µg/mL (≈ 0.1 µM); with Escherichia coli [8], 0.016 µg/mL; in the experiment on Escherichia coli [9] it was 0.19 µg/mL (≈ 0.595 µM). In addition, the MIC with Escherichia coli [10] worked out at 0.032 µg/mL; with Escherichia coli [11] it was 0.016 µg/mL; against Escherichia coli [12], 0.064 µg/mL (≈ 0.2 µM); in the experiment on Escherichia coli [13] it was 0.016 µg/mL; against Escherichia coli [1], 0.064 µg/mL (≈ 0.2 µM); against Escherichia coli [2], 0.38 µg/mL (≈ 1.19 µM). In addition, the MIC amounted to 0.047 µg/mL in the experiment with Escherichia coli [14], 1.5 µg/mL (≈ 4.7 µM) in the experiment on Escherichia coli [15] and 0.016 µg/mL in the experiment on Escherichia coli [16].

Take `CO/N=C(\C(=O)N[C@@H]1C(=O)N2C(C(=O)O)=C(COC(C)=O)CS[C@H]12)c1csc(N)n1` [CEFOTAXIME]: in the experiment on Escherichia coli [3], the MIC worked out at 32 µg/mL (≈ 70.3 µM).

`CCn1cc(C(=O)O)c(=O)c2ccc(C)nc21` [NALIDIXIC ACID]: the MIC in the experiment with Escherichia coli [4] is 1 µg/mL; with Escherichia coli [5], 1 µg/mL; in the experiment with Escherichia coli [6], 1.5 µg/mL; against Escherichia coli [7] it was 1.5 µg/mL (≈ 6.46 µM); with Escherichia coli [8], 1 µg/mL; with Escherichia coli [9] it was 1.5 µg/mL (≈ 6.46 µM). In addition, the MIC in the experiment on Escherichia coli [10] was 1.5 µg/mL; with Escherichia coli [11], 1 µg/mL; with Escherichia coli [12], 1.5 µg/mL (≈ 6.46 µM); in the experiment on Escherichia coli [13], 1 µg/mL; in the experiment with Escherichia coli [1], 2 µg/mL (≈ 8.61 µM); against Escherichia coli [2], 1.5 µg/mL (≈ 6.46 µM). Moreover, the MIC in the experiment with Escherichia coli [14] amounted to 1.5 µg/mL; in the experiment with Escherichia coli [15] it was 2 µg/mL (≈ 8.61 µM); in the experiment on Escherichia coli [16] it was 1 µg/mL.

As for `COc1c(N2C[C@@H]3CCCN[C@@H]3C2)c(F)cc2c(=O)c(C(=O)O)cn(C3CC3)c12` [MOXIFLOXACIN], the MIC in the experiment on Escherichia coli [4] came out at 0.002 µg/mL; in the experiment with Escherichia coli [5], 0.002 µg/mL; in the experiment on Escherichia coli [6], 0.006 µg/mL; against Escherichia coli [7], 0.004 µg/mL (≈ 0.00996 µM); in the experiment with Escherichia coli [8] it was 0.002 µg/mL; with Escherichia coli [9], 0.004 µg/mL (≈ 0.00996 µM). The MIC with Escherichia coli [10] was found to be 0.032 µg/mL; with Escherichia coli [11], 0.002 µg/mL; in the experiment on Escherichia coli [12] it was 0.032 µg/mL (≈ 0.0797 µM); in the experiment on Escherichia coli [13], 0.002 µg/mL; against Escherichia coli [1], 0.064 µg/mL (≈ 0.159 µM); with Escherichia coli [2], 0.006 µg/mL (≈ 0.0149 µM). Besides, the results for the MIC in the experiment with Escherichia coli [14], against Escherichia coli [15] and in the experiment with Escherichia coli [16] were 0.032 µg/mL, 0.094 µg/mL (≈ 0.234 µM) and 0.002 µg/mL, respectively.

As to `NC[C@H]1O[C@H](O[C@H]2[C@H](O)[C@@H](O[C@H]3O[C@H](CO)[C@@H](O)[C@H](N)[C@H]3O)[C@H](N)C[C@@H]2N)[C@H](O)[C@@H](O)[C@@H]1O` [KANAMYCIN], in the experiment with Escherichia coli [3], the MIC was > 512 µg/mL.

For `O=C(N[C@H](CO)[C@H](O)c1ccc([N+](=O)[O-])cc1)C(Cl)Cl` [CHLORAMPHENICOL], the MIC in the experiment with Escherichia coli [3] is > 256 µg/mL.

Regarding `CN(C)[C@@H]1C(O)=C(C(N)=O)C(=O)[C@@]2(O)C(O)=C3C(=O)c4c(O)cccc4[C@@](C)(O)[C@H]3C[C@@H]12` [TETRACYCLINE], the MIC in the experiment with Escherichia coli [3] is > 256 µg/mL.

`COc1c(N2CCNC(C)C2)c(F)cc2c(=O)c(C(=O)O)cn(C3CC3)c12` (centres undefined) [GATIFLOXACIN]: the MIC in the experiment on Escherichia coli [4] was determined as 0.002 µg/mL; with Escherichia coli [5] it was 0.002 µg/mL; in the experiment with Escherichia coli [6] it was 0.012 µg/mL; in the experiment with Escherichia coli [7], 0.003 µg/mL (≈ 0.00799 µM); in the experiment with Escherichia coli [8] it was 0.002 µg/mL; against Escherichia coli [9] it was 0.003 µg/mL (≈ 0.00799 µM). The MIC in the experiment with Escherichia coli [10] is 0.016 µg/mL; in the experiment with Escherichia coli [11], 0.002 µg/mL; against Escherichia coli [12], 0.016 µg/mL (≈ 0.0426 µM); with Escherichia coli [13], 0.002 µg/mL; with Escherichia coli [1], 0.023 µg/mL (≈ 0.0613 µM); in the experiment on Escherichia coli [2], 0.003 µg/mL (≈ 0.00799 µM). In addition, the MIC came to 0.016 µg/mL in the experiment on Escherichia coli [14], 0.032 µg/mL (≈ 0.0852 µM) in the experiment with Escherichia coli [15] and 0.002 µg/mL in the experiment on Escherichia coli [16].

Regarding `CC1(C)S[C@@H]2[C@H](NC(=O)[C@H](N)c3ccccc3)C(=O)N2[C@H]1C(=O)O` [AMPICILLIN], the MIC with Escherichia coli [3] is > 256 µg/mL.

Regarding `CCN[C@@H]1C[C@H](N)[C@@H](O[C@H]2OC(CN)=CC[C@H]2N)[C@H](O)[C@H]1O[C@H]1OC[C@](C)(O)[C@H](NC)[C@H]1O` [NETILMICIN], the MIC against Escherichia coli [3] is > 512 µg/mL.

`NCC[C@H](O)C(=O)N[C@@H]1C[C@H](N)[C@@H](O[C@H]2O[C@H](CN)[C@@H](O)[C@H](O)[C@H]2O)[C@H](O)[C@H]1O[C@H]1O[C@H](CO)[C@@H](O)[C@H](N)[C@H]1O` [AMIKACIN]: in the experiment on Escherichia coli [3], the MIC is > 512 µg/mL.

As for `CCn1cc(C(=O)O)c(=O)c2cc(F)c(N3CCN(C)CC3)cc21` [PEFLOXACIN], the MIC against Escherichia coli [1] came to 0.094 µg/mL (≈ 0.282 µM); with Escherichia coli [2], 0.023 µg/mL (≈ 0.069 µM); with Escherichia coli [15], 0.094 µg/mL (≈ 0.282 µM).

`NC[C@H]1O[C@H](O[C@H]2[C@H](O)[C@@H](O[C@H]3O[C@H](CO)[C@@H](O)[C@H](N)[C@H]3O)[C@H](N)C[C@@H]2N)[C@H](N)C[C@@H]1O` [TOBRAMYCIN]: the MIC with Escherichia coli [3] was > 512 µg/mL.

With `CN(C)c1ccc(O)c2c1C[C@H]1C[C@H]3[C@H](N(C)C)C(O)=C(C(N)=O)C(=O)[C@@]3(O)C(O)=C1C2=O` [MINOCYCLINE], in the experiment on Escherichia coli [3], the MIC amounted to 16 µg/mL (≈ 35 µM).

Turning to `C[C@H]1COc2c(N3CCN(C)CC3)c(F)cc3c(=O)c(C(=O)O)cn1c23.C[C@H]1COc2c(N3CCN(C)CC3)c(F)cc3c(=O)c(C(=O)O)cn1c23.O` [LEVOFLOXACIN], the MIC stood at 0.006 µg/mL against Escherichia coli [7], 0.032 µg/mL in the experiment on Escherichia coli [1], 0.006 µg/mL with Escherichia coli [2] and 0.032 µg/mL with Escherichia coli [15].

Consider `CC[n+]1c(-c2ccccc2)c2cc(N)ccc2c2ccc(N)cc21.[Br-]` [HOMIDIUM BROMIDE], for which the MIC with Escherichia coli [4] amounted to 64 µg/mL; in the experiment with Escherichia coli [5], 64 µg/mL; in the experiment with Escherichia coli [6], 64 µg/mL; with Escherichia coli [7], 128 µg/mL; in the experiment with Escherichia coli [8], 64 µg/mL; against Escherichia coli [9], 128 µg/mL. Besides, the MIC with Escherichia coli [10] turned out to be 128 µg/mL; with Escherichia coli [11] it was 64 µg/mL; in the experiment on Escherichia coli [12], 64 µg/mL; in the experiment with Escherichia coli [13], 64 µg/mL; against Escherichia coli [1], 128 µg/mL; against Escherichia coli [2] it was 128 µg/mL. Besides, the MIC came out at 64 µg/mL in the experiment on Escherichia coli [14], 128 µg/mL with Escherichia coli [15] and 128 µg/mL with Escherichia coli [16].
